ChEMBL document CHEMBL1123146, “Design, synthesis, and evaluation of omega-iodovinyl- and omega-iodoalkyl-substituted methyl-branched long-chain fatty acids” (J Med Chem, 1985)

Columns and labels:
Rattus norvegicus [1] = test: Concentration was measured in kidney tissue of unfasted Fischer 344 rats administered intravenously after 60 minute (radiolabeled with [125I]-; format: ADME, organism-based; conditions: in vivo, iv, 1 h
How it was run: (§1)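 Female Fischer 344 rats, 10-12 weeks old, 170-200 g, with food and water ad libitum. The 125I-fatty acid was taken up in ethanol, added dropwise to stirred 6% BSA at ~40 °C (final ethanol 10%), filtered, and given as 0.5 mL via lateral tail vein under ether anesthesia. Rats were killed by cervical fracture; blood was taken by cardiac puncture. Organs were rinsed, blotted, weighed and gamma-counted against injectate standards to give %ID/g. Five rats per time point.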

Rattus norvegicus [2] = test: Concentration was measured in kidney tissue of unfasted Fischer 344 rats administered intravenously after 2 minute (radiolabeled with [125I]-; format: ADME, organism-based; conditions: in vivo, iv, 2 min; how it was run: as §1
Rattus norvegicus [3] = test: Concentration was measured in liver tissue f unfasted Fischer 344 rats administered intravenously after 10 minute (radiolabeled with [125I]-; format: ADME, organism-based; conditions: in vivo, iv, 10 min; how it was run: as §1
Rattus norvegicus [4] = test: Concentration was measured in liver tissue of unfasted Fischer 344 rats administered intravenously after 60 minute (radiolabeled with [125I]-; format: ADME, organism-based; conditions: in vivo, iv, 1 h; how it was run: as §1
Rattus norvegicus [5] = test: Concentration was measured in liver tissue of unfasted Fischer 344 rats administered intravenously after 2 minute (radiolabeled with [125I]-; format: ADME, organism-based; conditions: in vivo, iv, 2 min; how it was run: as §1
Rattus norvegicus [6] = test: Concentration was measured in liver tissue of unfasted Fischer 344 rats administered intravenously after 5 minute (radiolabeled with [125I]-; format: ADME, organism-based; conditions: in vivo, iv, 5 min; how it was run: as §1
Rattus norvegicus [7] = test: Concentration was measured in lungs tissue of unfasted Fischer 344 rats administered intravenously after 10 minute (radiolabeled with [125I]-; format: ADME, organism-based, Lung; conditions: in vivo, iv, 10 min; how it was run: as §1
Rattus norvegicus [8] = test: Concentration was measured in lungs tissue of unfasted Fischer 344 rats administered intravenously after 2 minute (radiolabeled with [125I]-; format: ADME, organism-based, Lung; conditions: in vivo, iv, 2 min; how it was run: as §1
Rattus norvegicus [9] = test: Concentration was measured in heart tissue of unfasted Fischer 344 rats administered intravenously after 2 minute (radiolabeled with [125I]-; format: ADME, organism-based; conditions: in vivo, iv, 2 min; how it was run: as §1
Rattus norvegicus [10] = test: Concentration was measured in heart tissue of unfasted Fischer 344 rats administered intravenously after 5 minute (radiolabeled with [125I]-; format: ADME, organism-based; conditions: in vivo, iv, 5 min; how it was run: as §1
Rattus norvegicus [11] = test: Concentration was measured in heart tissue of unfasted Fischer 344 rats administered intravenously after 60 minute (radiolabeled with [125I]-; format: ADME, organism-based; conditions: in vivo, iv, 1 h; how it was run: as §1
Rattus norvegicus [12] = test: Concentration was measured in heart tissue of unfasted Fischer 344 rats administered intravenously after 10 min (radiolabeled with [125I]-; format: ADME, organism-based; conditions: in vivo, iv; how it was run: as §1
Rattus norvegicus [13] = test: Concentration was measured in kidney tissue of unfasted Fischer 344 rats administered intravenously after 10 minute (radiolabeled with [125I]-; format: ADME, organism-based; conditions: in vivo, iv, 10 min; how it was run: as §1
Rattus norvegicus [14] = test: Concentration was measured in kidney tissue of unfasted Fischer 344 rats administered intravenously after 5 minute (radiolabeled with [125I]-; format: ADME, organism-based; conditions: in vivo, iv, 5 min; how it was run: as §1
Rattus norvegicus [15] = test: Concentration was measured in lungs tissue of unfasted Fischer 344 rats administered intravenously after 5 minute (radiolabeled with [125I]-; format: ADME, organism-based, Lung; conditions: in vivo, iv, 5 min; how it was run: as §1
Rattus norvegicus [16] = test: Concentration was measured in blood tissue of unfasted Fischer 344 rats administered intravenously after 10 minute (radiolabeled with [125I]-; format: ADME, organism-based; conditions: in vivo, iv, 10 min; how it was run: as §1
Rattus norvegicus [17] = test: Concentration was measured in blood tissue of unfasted Fischer 344 rats administered intravenously after 60 minute (radiolabeled with [125I]-; format: ADME, organism-based; conditions: in vivo, iv, 1 h; how it was run: as §1
Rattus norvegicus [18] = test: Concentration was measured in blood tissue of unfasted Fischer 344 rats administered intravenously after 2 minute (radiolabeled with [125I]-; format: ADME, organism-based; conditions: in vivo, iv, 2 min; how it was run: as §1
Rattus norvegicus [19] = test: Concentration was measured in blood tissue of unfasted Fischer 344 rats administered intravenously after 5 minute (radiolabeled with [125I]-; format: ADME, organism-based; conditions: in vivo, iv, 5 min; how it was run: as §1
Rattus norvegicus [20] = test: Concentration was measured in thyroid tissue of unfasted Fischer 344 rats administered intravenously after 10 minute (radiolabeled with [125I]-; format: ADME, organism-based, Thyroid gland; conditions: in vivo, iv, 10 min
How it was run: (§2)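 Female Fischer 344 rats, five per time point, each given 11 μCi of the ¹²⁵I-labeled fatty acid (~269 mCi/mmol) via a lateral tail vein in 0.5 mL of 6% BSA (10% ethanol) under ether anesthesia. Blood was drawn by cardiac puncture; organs were rinsed, weighed and gamma-counted against injectate standards. Output is % injected dose/g and mean heart/blood ratio.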

Rattus norvegicus [21] = test: Concentration was measured in thyroid tissue of unfasted Fischer 344 rats administered intravenously after 2 minute (radiolabeled with [125I]-; format: ADME, organism-based, Thyroid gland; conditions: in vivo, iv, 2 min
How it was run: (§3)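 Female Fischer 344 rats, 10–12 weeks old (170–200 g), with food and water ad libitum, five per time point. The radioiodinated fatty acid was dissolved in ethanol, added to 6% BSA at ~40 °C (final 10% ethanol), filtered, and injected into a lateral tail vein (0.5 mL) under ether anesthesia. Blood was taken by cardiac puncture; organs were rinsed, blotted, weighed and gamma-counted against injectate standards. Output is % injected dose/g.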

Rattus norvegicus [22] = test: Concentration was measured in thyroid tissue of unfasted Fischer 344 rats administered intravenously after 5 minute (radiolabeled with [125I]-; format: ADME, organism-based, Thyroid gland; conditions: in vivo, iv, 5 min; how it was run: as §3
Rattus norvegicus [23] = test: Concentration was measured in thyroid tissue of unfasted Fischer 344 rats administered intravenously after 60 minute (radiolabeled with [125I]-; format: ADME, organism-based, Thyroid gland; conditions: in vivo, iv, 1 h; how it was run: as §3
Rattus norvegicus [24] = test: Concentration was measured in lungs tissue of unfasted Fischer 344 rats administered intravenously after 60 minute (radiolabeled with [125I]-; format: ADME, organism-based, Lung; conditions: in vivo, iv, 1 h; how it was run: as §1
Rattus norvegicus [25] = test: Concentration was measured in mean heart/blood tissue of unfasted Fischer 344 rats administered intravenously after 10 minute (radiolabeled with [125I]-; format: ADME, organism-based; conditions: iv, 10 min; how it was run: as §2
Rattus norvegicus [26] = test: Concentration was measured in mean heart/blood tissue of unfasted Fischer 344 rats administered intravenously after 2 minute (radiolabeled with [125I]-; format: ADME, organism-based; conditions: in vivo, iv, 2 min
Rattus norvegicus [27] = species: Rattus norvegicus; test: Specific activity was determined with radioiodinated iodine-125; format: functional
Rattus norvegicus [28] = test: Concentration was measured in mean heart/blood tissue of fasted Fischer 344 rats administered intravenously after 5 minute (radiolabeled with [125I]-; conditions: in vivo, iv, 5 min
Rattus norvegicus [29] = test: Concentration was measured in mean heart/blood tissue of fasted Fischer 344 rats administered intravenously after 60 minute (radiolabeled with [125I]-; conditions: in vivo, iv, 1 h

Work on `CC(CCCCCCCCCCCCCCI)CC(=O)O` (centres undefined) yielded a Distribution (Rattus norvegicus [1]) of 0.59%, a Distribution (Rattus norvegicus [2]) of 1.35% and a Distribution (Rattus norvegicus [3]) of 2.54%. The Distribution (Rattus norvegicus [4]) was 0.95%, the Distribution (Rattus norvegicus [5]) was 3.93% and the Distribution (Rattus norvegicus [6]) was 2.5%. For the same compound, the Distribution (Rattus norvegicus [7]) was 1.16%, the Distribution (Rattus norvegicus [8]) was 1.75% and the Distribution (Rattus norvegicus [9]) was 2.68%. For the same compound, the Distribution (Rattus norvegicus [10]) was 1.93%, the Distribution (Rattus norvegicus [11]) was 0.95% and the Distribution (Rattus norvegicus [12]) was 1.77%. It also gave a Distribution (Rattus norvegicus [13]) of 0.96%, a Distribution (Rattus norvegicus [14]) of 1.06% and a Distribution (Rattus norvegicus [15]) of 1.03%. The Distribution (Rattus norvegicus [16]) was 1.31%, the Distribution (Rattus norvegicus [17]) was 0.72% and the Distribution (Rattus norvegicus [18]) was 2.47%. For the same compound, the Distribution (Rattus norvegicus [19]) was 1.43%, the Distribution (Rattus norvegicus [20]) was 43.3% and the Distribution (Rattus norvegicus [21]) was 22.5%. The Distribution (Rattus norvegicus [22]) was 30.2%, the Distribution (Rattus norvegicus [23]) was 217% and the Distribution (Rattus norvegicus [24]) was 0.68%. The Distribution (Rattus norvegicus [25]) was 1.35%, the Distribution (Rattus norvegicus [26]) was 1.09% and the Specific activity (Rattus norvegicus [27]) was 0.269 Ci mM-1. For the same compound, the Distribution (Rattus norvegicus [28]) was 1.35% and the Distribution (Rattus norvegicus [29]) was 1.32%.
